From ChEMBL document CHEMBL1131013, “Synthesis and evaluation of analogues of the partial agonist 6-(propyloxy)-4-(methoxymethyl)-beta-carboline-3-carboxylic acid ethyl ester (6-PBC) and the full agonist 6-(benzyloxy)-4-(methoxymethyl)-beta-carboline-3-carboxylic acid ethyl ester (Zk 93423) at wild type and recombinant GABAA receptors” (J Med Chem, 1998)

molecular target: T1, GABA-A receptor; alpha-5/beta-3/gamma-2 (Homo sapiens, UniProt P18507+P28472+P31644); experiment: Binding affinity measured using LtK- cell membranes expressing Gamma-aminobutyric acid A receptor alpha-5-beta-3-gamma-2
T1 sequence (P18507 whole entry): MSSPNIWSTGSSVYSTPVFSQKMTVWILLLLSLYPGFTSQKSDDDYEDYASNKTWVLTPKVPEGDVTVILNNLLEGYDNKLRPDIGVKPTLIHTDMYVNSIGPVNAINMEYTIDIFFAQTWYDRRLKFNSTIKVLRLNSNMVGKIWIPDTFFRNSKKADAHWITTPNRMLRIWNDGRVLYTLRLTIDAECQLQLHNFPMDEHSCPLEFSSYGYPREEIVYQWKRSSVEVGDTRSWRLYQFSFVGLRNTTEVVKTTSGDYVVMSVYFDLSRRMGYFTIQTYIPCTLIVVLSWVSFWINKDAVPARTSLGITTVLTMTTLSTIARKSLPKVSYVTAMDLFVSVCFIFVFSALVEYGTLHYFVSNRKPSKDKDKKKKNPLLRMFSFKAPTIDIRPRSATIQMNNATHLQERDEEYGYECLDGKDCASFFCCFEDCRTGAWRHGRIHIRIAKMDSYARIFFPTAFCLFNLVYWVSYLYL
T1 sequence (P28472 whole entry): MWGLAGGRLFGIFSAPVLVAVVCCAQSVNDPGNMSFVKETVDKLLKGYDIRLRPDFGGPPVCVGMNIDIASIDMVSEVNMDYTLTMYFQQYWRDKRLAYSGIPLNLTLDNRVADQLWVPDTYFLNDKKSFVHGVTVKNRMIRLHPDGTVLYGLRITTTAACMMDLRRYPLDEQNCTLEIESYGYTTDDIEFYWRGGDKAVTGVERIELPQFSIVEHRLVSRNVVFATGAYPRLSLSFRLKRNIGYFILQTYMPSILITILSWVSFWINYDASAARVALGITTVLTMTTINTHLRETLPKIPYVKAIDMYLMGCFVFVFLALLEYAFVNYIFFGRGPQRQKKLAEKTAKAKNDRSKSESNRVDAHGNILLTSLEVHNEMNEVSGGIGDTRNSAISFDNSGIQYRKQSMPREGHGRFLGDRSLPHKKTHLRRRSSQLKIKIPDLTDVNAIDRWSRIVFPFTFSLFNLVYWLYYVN
T1 sequence (P31644 whole entry): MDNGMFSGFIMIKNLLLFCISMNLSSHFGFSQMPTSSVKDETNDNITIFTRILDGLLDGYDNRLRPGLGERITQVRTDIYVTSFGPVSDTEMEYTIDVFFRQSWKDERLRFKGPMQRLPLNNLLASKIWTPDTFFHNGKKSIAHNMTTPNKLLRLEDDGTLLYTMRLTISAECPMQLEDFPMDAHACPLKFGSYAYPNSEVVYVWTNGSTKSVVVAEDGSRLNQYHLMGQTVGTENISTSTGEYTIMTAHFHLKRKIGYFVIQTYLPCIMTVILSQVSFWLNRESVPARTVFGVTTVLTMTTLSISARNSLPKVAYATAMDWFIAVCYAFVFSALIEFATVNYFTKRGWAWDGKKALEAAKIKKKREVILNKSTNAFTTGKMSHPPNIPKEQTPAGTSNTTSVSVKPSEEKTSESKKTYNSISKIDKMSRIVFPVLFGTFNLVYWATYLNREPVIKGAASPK

Row | SMILES | Ki [nM]
1 | CCOC(=O)c1ncc2[nH]c3ccc(OCc4ccccc4)cc3c2c1COC | 4.5
2 | Cc1ccc(-c2nc3ccc(C)cn3c2CC(=O)N(C)C)cc1 [ZOLPIDEM] | > 10000
3 | CCc1c(OC)[nH]cc2nc3cc(OC)c(OC)cc3c1-2 | > 300
4 | CCc1c(C(=O)OC)ncc2[nH]c3cc(OC)c(OC)cc3c12 | 1
5 | CCOC(=O)c1[nH]cc2nc3ccc(OCc4cccc5ccccc45)cc3c-2c1COC | 323

molecular target: GABA-A receptor; anion channel; experiment: Displacement of [3H]flunitrazepam from GABA-A Benzodiazepine receptor of rat brain cortical membranes; format: cell membranes, Membrane
In short: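 Rat cerebral cortex homogenized in 50 mM Tris-citrate, pH 7.4, and washed by centrifugation (20000g). […] Nonspecific binding with 10 μM Ro15-1788. Ended by vacuum filtration. IC50 estimated from at least six inhibitor concentrations; mean ± SEM of at least three determinations.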

Row | SMILES | IC50 [nM]
6 | CCCOc1[nH]cc2nc3ccc(OCc4ccccc4)cc3c-2c1COC | 63.8
7 | CCCCCCCCOc1ccc2c(c1)c1c(CC)c(C(=O)OCC)ncc1n2C | > 1000
8 | CCOC(=O)c1ncc2c(c1CC)c1cc(OCc3cccc4ccccc34)ccc1n2C | > 1000
9 | COCc1c(N)[nH]cc2nc3ccc(OCc4ccccc4)cc3c1-2 | 271
10 | COCc1c(/N=C(/S)OC)[nH]cc2nc3ccc(OCc4ccccc4)cc3c1-2 | 176
11 | CCCOc1ccc2c(c1)c1c(COC)c(C(=O)OCC)ncc1n2C | 290
12 | CCOC(=O)c1ncc2c(c1CC)c1cc(OCc3ccccc3)ccc1n2C | > 5000
13 | CCCOc1ccc2[nH]c3cnc(N=C=S)c(COC)c3c2c1 | 24.7
14 | CCOC(=O)c1cc2c3cc(OCc4ccccc4)ccc3n(C)c2cn1 | > 5000
15 | CCCOc1ccc2[nH]c3cnc(C(=O)OC(C)C)c(COC)c3c2c1 | 30.8
16 | CCOC(=O)c1ncc2c(c1COC)c1cc(OCc3cccc4ccccc34)ccc1n2C | 730
17 | CCOC(=O)c1[nH]cc2nc3ccc(OCc4cccc5ccccc45)cc3c-2c1COC | 55.5

molecular target: T2, GABA-A receptor; alpha-1/beta-3/gamma-2 (Homo sapiens, UniProt P14867+P18507+P28472); experiment: Binding affinity measured using LtK- cell membranes expressing GABA alpha-1-beta-3-gamma-2 receptor
T2 sequence (P14867 whole entry): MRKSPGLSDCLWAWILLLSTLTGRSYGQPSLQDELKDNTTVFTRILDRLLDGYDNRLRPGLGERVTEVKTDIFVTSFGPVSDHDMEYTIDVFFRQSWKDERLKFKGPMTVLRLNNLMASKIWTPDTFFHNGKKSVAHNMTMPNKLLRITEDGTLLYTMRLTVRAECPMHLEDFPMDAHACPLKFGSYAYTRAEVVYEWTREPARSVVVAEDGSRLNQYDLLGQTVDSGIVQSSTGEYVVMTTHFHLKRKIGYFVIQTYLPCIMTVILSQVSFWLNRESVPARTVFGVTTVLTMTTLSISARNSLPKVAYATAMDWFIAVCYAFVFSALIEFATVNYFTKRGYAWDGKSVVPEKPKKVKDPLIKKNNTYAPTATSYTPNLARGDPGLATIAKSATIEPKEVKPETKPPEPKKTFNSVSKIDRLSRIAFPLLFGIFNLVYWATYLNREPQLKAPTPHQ
T2 sequence (P18507 whole entry): T1 sequence (P18507 whole entry)
T2 sequence (P28472 whole entry): T1 sequence (P28472 whole entry)

Row | SMILES | Ki [nM]
18 | CCOC(=O)c1cc2c(cn1)[nH]c1ccccc12 | 1.2
19 | CCOC(=O)c1ncc2[nH]c3ccc(OCc4ccccc4)cc3c2c1COC | 4.1
20 | CCc1c(OC)[nH]cc2nc3cc(OC)c(OC)cc3c1-2 | > 300
21 | CCc1c(C(=O)OC)ncc2[nH]c3cc(OC)c(OC)cc3c12 | 5.7
22 | CCOC(=O)c1[nH]cc2nc3ccc(OCc4cccc5ccccc45)cc3c-2c1COC | 15.4

molecular target: GABA-A receptor; alpha-6/beta-3/gamma-2 (Homo sapiens, UniProt P18507+P28472+Q16445); experiment: Binding affinity measured using LtK- cell membranes expressing Gamma-aminobutyric acid A receptor alpha-6-beta-3-gamma-2
In short: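 Ltk- cells expressing human α6β3γ2, scraped into PBS and resuspended in 10 mM KH2PO4/100 mM KCl pH 7.4. 1 h at 4 °C to equilibrium, filtration, scintillation counting.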

GABA-A receptor; alpha-6/beta-3/gamma-2, sequence (Q16445 whole entry, one chain of several): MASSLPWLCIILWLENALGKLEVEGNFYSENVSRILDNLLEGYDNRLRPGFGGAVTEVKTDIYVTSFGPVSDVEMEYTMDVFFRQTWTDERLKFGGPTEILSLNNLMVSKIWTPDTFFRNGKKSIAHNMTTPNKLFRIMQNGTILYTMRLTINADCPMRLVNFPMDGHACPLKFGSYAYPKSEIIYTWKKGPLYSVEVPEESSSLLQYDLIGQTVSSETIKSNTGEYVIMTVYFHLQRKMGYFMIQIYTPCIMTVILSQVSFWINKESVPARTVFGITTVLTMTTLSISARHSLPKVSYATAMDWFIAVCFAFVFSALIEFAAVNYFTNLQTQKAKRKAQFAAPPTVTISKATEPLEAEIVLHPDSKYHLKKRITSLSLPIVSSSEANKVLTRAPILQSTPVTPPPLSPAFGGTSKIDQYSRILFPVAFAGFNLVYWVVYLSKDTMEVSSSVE

Row | SMILES | Ki [nM]
23 | CCOC(=O)c1ncc2[nH]c3ccc(OCc4ccccc4)cc3c2c1COC | > 1000
24 | Cc1ccc(-c2nc3ccc(C)cn3c2CC(=O)N(C)C)cc1 [ZOLPIDEM] | > 10000
25 | CCc1c(OC)[nH]cc2nc3cc(OC)c(OC)cc3c1-2 | > 300
26 | CCc1c(C(=O)OC)ncc2[nH]c3cc(OC)c(OC)cc3c12 | 134
27 | CCOC(=O)c1[nH]cc2nc3ccc(OCc4cccc5ccccc45)cc3c-2c1COC | > 1000

molecular target: T3, GABA-A receptor; alpha-2/beta-3/gamma-2 (Homo sapiens, UniProt P18507+P28472+P47869); experiment: Binding affinity measured using LtK- cell membranes expressing GABA alpha-2-beta-3-gamma-2 receptor
T3 sequence (P18507 whole entry): T1 sequence (P18507 whole entry)
T3 sequence (P28472 whole entry): T1 sequence (P28472 whole entry)
T3 sequence (P47869 whole entry): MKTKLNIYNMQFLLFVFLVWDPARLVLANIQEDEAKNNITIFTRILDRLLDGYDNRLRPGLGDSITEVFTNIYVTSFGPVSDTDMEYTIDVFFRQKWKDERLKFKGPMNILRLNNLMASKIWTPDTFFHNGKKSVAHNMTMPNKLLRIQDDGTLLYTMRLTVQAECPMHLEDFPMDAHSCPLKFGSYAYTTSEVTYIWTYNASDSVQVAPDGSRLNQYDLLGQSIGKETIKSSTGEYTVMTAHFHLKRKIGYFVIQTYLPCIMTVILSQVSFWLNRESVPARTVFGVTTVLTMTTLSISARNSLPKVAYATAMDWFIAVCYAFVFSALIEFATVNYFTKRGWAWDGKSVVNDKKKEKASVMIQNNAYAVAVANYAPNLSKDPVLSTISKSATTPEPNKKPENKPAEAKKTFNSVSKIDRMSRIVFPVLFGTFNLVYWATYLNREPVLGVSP

Row | SMILES | Ki [nM]
28 | CCOC(=O)c1ncc2[nH]c3ccc(OCc4ccccc4)cc3c2c1COC | 4.2
29 | CCc1c(OC)[nH]cc2nc3cc(OC)c(OC)cc3c1-2 | > 300
30 | CCc1c(C(=O)OC)ncc2[nH]c3cc(OC)c(OC)cc3c12 | 8.3

molecular target: T4, GABA-A receptor; alpha-3/beta-3/gamma-2 (Homo sapiens, UniProt P18507+P28472+P34903); experiment: Binding affinity measured using LtK- cell membranes expressing GABA alpha-3-beta-3-gamma-2 receptor
T4 sequence (P18507 whole entry): T1 sequence (P18507 whole entry)
T4 sequence (P28472 whole entry): T1 sequence (P28472 whole entry)
T4 sequence (P34903 whole entry): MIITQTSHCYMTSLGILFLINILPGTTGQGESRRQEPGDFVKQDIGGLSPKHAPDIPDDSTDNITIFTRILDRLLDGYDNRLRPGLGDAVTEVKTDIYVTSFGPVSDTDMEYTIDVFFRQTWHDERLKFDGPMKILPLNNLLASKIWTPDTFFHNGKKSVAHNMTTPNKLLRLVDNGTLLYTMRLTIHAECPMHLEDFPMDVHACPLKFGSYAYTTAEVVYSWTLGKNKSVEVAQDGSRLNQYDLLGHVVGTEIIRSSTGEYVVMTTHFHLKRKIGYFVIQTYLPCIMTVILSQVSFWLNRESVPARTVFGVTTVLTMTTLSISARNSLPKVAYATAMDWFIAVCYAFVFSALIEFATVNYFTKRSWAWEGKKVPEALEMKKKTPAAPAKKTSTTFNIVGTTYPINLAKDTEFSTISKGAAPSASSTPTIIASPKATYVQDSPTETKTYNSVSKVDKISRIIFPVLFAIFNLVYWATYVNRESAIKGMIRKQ

Row | SMILES | Ki [nM]
31 | CCOC(=O)c1ncc2[nH]c3ccc(OCc4ccccc4)cc3c2c1COC | 6
32 | CCc1c(OC)[nH]cc2nc3cc(OC)c(OC)cc3c1-2 | > 300
33 | CCc1c(C(=O)OC)ncc2[nH]c3cc(OC)c(OC)cc3c12 | 4
34 | CCOC(=O)c1[nH]cc2nc3ccc(OCc4cccc5ccccc45)cc3c-2c1COC | 293
